According to ChEMBL document CHEMBL4339193, “Phenotypic Screening-Based Identification of 3,4-Disubstituted Piperidine Derivatives as Macrophage M2 Polarization Modulators: An Opportunity for Treating Multiple Sclerosis” (J Med Chem, 2019):
The source made the active and inactive calls. The calls are words filed in the database; no cut-off is given here.

Key:
RAW264.7 [1] = assay: Modulation of M2 polarization in mouse RAW264.7 cells assessed as change in Arg1 mRNA expression at 300 nM measured after 24 hrs by qRT-PCR analysis relative to control; format: functional
Outline: (§1)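 RAW264.7 cells (DMEM, 10% FBS) given 300 nM compound for 24 h; IL-4 20 ng/ml as positive control. Arg1 mRNA measured by qRT-PCR; fold change = expression in dosed group / expression in untreated control.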

RAW264.7 [2] = assay: Modulation of M1 polarization in mouse RAW264.7 cells assessed as change in Mcp1 mRNA expression at 300 nM measured after 24 hrs by qRT-PCR analysis relative to control; format: functional, cell-based; settings: RAW264.7, 24 h, read-out: FC
Outline: (§2)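 RAW264.7 cells (DMEM, 10% FBS) exposed 24 h to 300 nM compound alone; LPS 50 ng/ml as positive control. Mcp1 mRNA by qRT-PCR; fold change = dosed group level / control group level.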

RAW264.7 [3] = assay: Modulation of M2 polarization in mouse RAW264.7 cells assessed as up regulation of Arg1 mRNA expression at 300 nM measured after 24 hrs by qRT-PCR analysis; format: functional, cell-based; outline: as §1
RAW264.7 [4] = assay: Modulation of M1 polarization in mouse RAW264.7 cells assessed as up regulation of Mcp1 mRNA expression at 300 nM measured after 24 hrs by qRT-PCR analysis; format: cell-based; settings: raw264.7, 24 h, 0.3 µM; outline: as §2

## Cl.Cn1nccc1-c1ccc(C(=O)N[C@H]2CCCNC2)c(F)c1
RAW264.7 [1]
  fold change (FC): 2.11
RAW264.7 [2]
  fold induction at 0.3 µM: 2.26

## Cl.Cn1ncc(Br)c1-c1ccc(C(=O)N[C@@H]2CNCC[C@H]2c2ccc(F)c(F)c2)cn1
RAW264.7 [1]
  fold change (FC): 0.56
RAW264.7 [2]
  fold induction at 0.3 µM: 1.32

## O=C1NCCN(C(=O)c2ccc(-c3cc[nH]n3)cc2)C1Cc1ccccc1 (stereo unspecified)
RAW264.7 [1]
  fold change (FC): 1.33
RAW264.7 [2]
  fold induction at 0.3 µM: 1.53

## Cn1nccc1C(=O)N1CC(c2cc(F)cc(F)c2)C2[C@H]1C1CCN2CC1 (single isomer, unassigned)
RAW264.7 [1]
  fold change (FC): 1.16
RAW264.7 [2]
  fold induction at 0.3 µM: 1.4

## Cc1cc(-c2c(Br)cnn2C)cnc1C(=O)N[C@@H]1CNCC[C@H]1c1cccc(F)c1.Cl
RAW264.7 [1]
  fold change (FC): 0.71
RAW264.7 [2]
  fold induction at 0.3 µM: 1.63

## Cc1cc(C(=O)N[C@@H]2CNCC[C@H]2c2cccc(F)c2)ccc1-c1c(Br)cnn1C.Cl
RAW264.7 [1]
  fold change (FC): 6.54
RAW264.7 [2]
  fold induction at 0.3 µM: 1.89

## O=C(NCCN1CCCC(c2ccccc2)C1)c1ccc(-c2ccn[nH]2)cc1 (stereo unspecified)
RAW264.7 [1]
  fold change (FC): 1.48
RAW264.7 [2]
  fold induction at 0.3 µM: 1.52

## Cc1ccc(S(=O)(=O)N2CCN(c3nc4ccccc4nc3S(=O)(=O)c3ccc(F)cc3)CC2)cc1
RAW264.7 [3]
  Activity: Active

## Cl.O=C(N[C@@H]1CNCC[C@H]1c1cccc(F)c1)c1ccc(F)cc1
RAW264.7 [1]
  fold change (FC): 0.91
RAW264.7 [2]
  fold induction at 0.3 µM: 1.64

## O=C(Nc1n[nH]c(=O)c2ccccc12)c1cccc(C(=O)N2CCN(C(=O)C3CC3)CC2)c1
RAW264.7 [3]
  Activity: Active

## Cl.Cn1ncc(Cl)c1-c1ccc(C(=O)N[C@@H]2CNCC[C@H]2c2ccc(F)c(F)c2)cn1
RAW264.7 [1]
  fold change (FC): 0.27
RAW264.7 [2]
  fold induction at 0.3 µM: 1.01

## Cn1nccc1C(=O)N1C[C@@H](c2cc(F)cc(F)c2)[C@@H]2[C@H]1C1CCN2CC1
RAW264.7 [1]
  fold change (FC): 2.22
RAW264.7 [2]
  fold induction at 0.3 µM: 1.95

## Cn1nccc1-c1ccc(C(=O)N[C@@H]2CNCC[C@H]2c2ccc(F)c(F)c2)cc1.O=C(O)C(O)C(O)C(=O)O
RAW264.7 [1]
  fold change (FC): 3.42
RAW264.7 [2]
  fold induction at 0.3 µM: 0.9

## Cc1ccc(C(=O)N[C@@H]2CNCC[C@H]2c2cccc(F)c2)s1.Cl
RAW264.7 [1]
  fold change (FC): 1.44
RAW264.7 [2]
  fold induction at 0.3 µM: 1.54

## CCN(CC)C(=O)c1ccc(-c2ccnn2C)cc1F
RAW264.7 [1]
  fold change (FC): 1.96
RAW264.7 [2]
  fold induction at 0.3 µM: 1.97

## Cl.O=C(N[C@@H]1CNCC[C@H]1c1cccc(F)c1)c1ccccc1F
RAW264.7 [1]
  fold change (FC): 1.01
RAW264.7 [2]
  fold induction at 0.3 µM: 1.72

## O=C(NCCN1CCC(c2ccccc2)CC1)c1ccc(-c2cc[nH]n2)cc1
RAW264.7 [1]
  fold change (FC): 3.92
RAW264.7 [2]
  fold induction at 0.3 µM: 2.14

## Cc1ccc(C(=O)N[C@@H]2CNCC[C@H]2c2cccc(F)c2)o1.Cl
RAW264.7 [1]
  fold change (FC): 1.76
RAW264.7 [2]
  fold induction at 0.3 µM: 1.89

## Cn1ncc(Br)c1-c1ccc(C(=O)N[C@@H]2CNCC[C@H]2c2ccc(F)c(F)c2)cc1.O=C(O)C(O)C(O)C(=O)O
RAW264.7 [1]
  fold change (FC): 2.27
RAW264.7 [2]
  fold induction at 0.3 µM: 1.77

## Cn1nccc1-c1ccc(C(=O)Nc2ccc(F)cc2)c(F)c1
RAW264.7 [1]
  fold change (FC): 1.63
RAW264.7 [2]
  fold induction at 0.3 µM: 2.01

## COc1cccc(-c2noc(-c3nn(-c4ccc(Cl)cc4)c4ccccc34)n2)c1
RAW264.7 [3]
  Activity: Active

## Cc1cc(-c2ccnn2C)cnc1C(=O)N[C@@H]1CNCC[C@H]1c1ccc(Cl)c(C(F)(F)F)c1.Cl
RAW264.7 [1]
  fold change (FC): 0.4
RAW264.7 [2]
  fold induction at 0.3 µM: 1.37

## CN(CC1Cc2ccccc2CN1C)C(=O)c1ccc(-c2ccn[nH]2)cc1 (stereo unspecified)
RAW264.7 [1]
  fold change (FC): 2.35
RAW264.7 [2]
  fold induction at 0.3 µM: 1.14

## Cl.Cn1ncc(Cl)c1-c1ccc(C(=O)N[C@@H]2CNCC[C@H]2c2ccc(Cl)c(C(F)(F)F)c2)cc1
RAW264.7 [1]
  fold change (FC): 2.82
RAW264.7 [2]
  fold induction at 0.3 µM: 5.08

## Cc1cc(-c2ccnn2C)cnc1C(=O)N[C@@H]1CNCC[C@H]1c1cccc(F)c1.Cl
RAW264.7 [1]
  fold change (FC): 0.95
RAW264.7 [2]
  fold induction at 0.3 µM: 1.99

## Cl.Cn1nccc1C(=O)N[C@@H]1CNCC[C@H]1c1cccc(F)c1
RAW264.7 [1]
  fold change (FC): 1.62
RAW264.7 [2]
  fold induction at 0.3 µM: 2.05

## Cl.Cn1nccc1-c1ccc(C(=O)N[C@H]2CNCC[C@@H]2c2cccc(F)c2)c(F)c1
RAW264.7 [1]
  fold change (FC): 0.31
RAW264.7 [2]
  fold induction at 0.3 µM: 1.76

## CCNC(=O)c1ccc(-c2ccnn2C)cc1F
RAW264.7 [1]
  fold change (FC): 2.31
RAW264.7 [2]
  fold induction at 0.3 µM: 1.83

## Cl.Cn1ncc(Cl)c1-c1ccc(C(=O)N[C@@H]2CNCC[C@H]2c2ccc(Cl)c(C(F)(F)F)c2)c(F)c1
RAW264.7 [1]
  fold change (FC): 10.33
RAW264.7 [2]
  fold induction at 0.3 µM: 3.54

## Cc1cc(C(=O)N[C@@H]2CNCC[C@H]2c2cccc(F)c2)ccc1-c1c(Cl)cnn1C.Cl
RAW264.7 [1]
  fold change (FC): 8.35
RAW264.7 [2]
  fold induction at 0.3 µM: 2.44

## O=C(NCC(c1ccccc1F)N1CCCC1)c1ccc(-c2cc[nH]n2)cc1 (stereo unspecified)
RAW264.7 [1]
  fold change (FC): 1.09
RAW264.7 [2]
  fold induction at 0.3 µM: 1.34

## COc1ccccc1C(=O)N[C@@H]1CNCC[C@H]1c1cccc(F)c1.Cl
RAW264.7 [1]
  fold change (FC): 1.32
RAW264.7 [2]
  fold induction at 0.3 µM: 1.42

## Cc1cc(C(=O)N[C@@H]2CNCC[C@H]2c2ccc(Cl)c(C(F)(F)F)c2)ccc1-c1c(Cl)cnn1C.Cl
RAW264.7 [1]
  fold change (FC): 1.82
RAW264.7 [2]
  fold induction at 0.3 µM: 4.85

## Cl.Cn1ncc(Cl)c1-c1ccc(C(=O)N[C@@H]2CNCC[C@H]2c2ccc(F)c(F)c2)cc1
RAW264.7 [1]
  fold change (FC): 1.97
RAW264.7 [2]
  fold induction at 0.3 µM: 1.5

## Cl.Cn1ncc(Br)c1-c1ccc(C(=O)N[C@@H]2CNCC[C@H]2c2cccc(F)c2)cc1Cl
RAW264.7 [1]
  fold change (FC): 10.12
RAW264.7 [2]
  fold induction at 0.3 µM: 2.05

## COc1ccc(S(=O)(=O)Nc2ccc(OC)c(-c3ccc(O)cc3)c2)cc1
RAW264.7 [3]
  Activity: Active

## Cl.Cn1ncc(Cl)c1-c1ccc(C(=O)N[C@@H]2CNCC[C@H]2c2ccc(F)c(F)c2)cc1Cl
RAW264.7 [1]
  fold change (FC): 1.72
RAW264.7 [2]
  fold induction at 0.3 µM: 1.16

## Cl.Cn1nccc1-c1ccc(C(=O)N[C@@H]2CNCC[C@H]2c2ccc(Cl)c(C(F)(F)F)c2)cc1Cl
RAW264.7 [1]
  fold change (FC): 5.08
RAW264.7 [2]
  fold induction at 0.3 µM: 1.49

## CC(=O)N[C@@H]1Cc2ccccc2[C@H]1NC(=O)c1cn[nH]c1-c1cccc(F)c1
RAW264.7 [1]
  fold change (FC): 0.8
RAW264.7 [2]
  fold induction at 0.3 µM: 2.14

## Cl.Cn1nccc1-c1ccc(C(=O)N[C@@H]2CNCC[C@H]2c2cccc(F)c2)c(F)c1
RAW264.7 [4]
  Activity: Non-Toxic
RAW264.7 [1]
  fold change (FC): 10.05
RAW264.7 [3]
  Activity: Active
RAW264.7 [2]
  fold induction at 0.3 µM: 1.54

## Cl.Cn1nccc1-c1ccc(C(=O)N[C@@H]2CNCC[C@H]2c2ccc(F)c(F)c2)cn1
RAW264.7 [1]
  fold change (FC): 0.85
RAW264.7 [2]
  fold induction at 0.3 µM: 1.23

## Cc1ccc([C@@H]2CN(C(=O)c3ccc(-c4ccn[nH]4)cc3)C[C@H]2N(C)C)cc1
RAW264.7 [1]
  fold change (FC): 4.85
RAW264.7 [2]
  fold induction at 0.3 µM: 1.24

## CC(C)C[C@H](NC(=O)[C@H](Cc1ccccc1)NC(=O)C[C@H](NC(=O)c1ccc2ccccc2c1)c1ccccc1)C(=O)[C@]1(C)CO1
RAW264.7 [3]
  Activity: Active

## COc1ccc(NC(=O)c2ccc(-c3ccnn3C)cc2F)cc1
RAW264.7 [1]
  fold change (FC): 3.86
RAW264.7 [2]
  fold induction at 0.3 µM: 2.16

## O=C(NCCN1CCC(c2ccccc2)C1)c1ccc(-c2cc[nH]n2)cc1 (stereo unspecified)
RAW264.7 [1]
  fold change (FC): 2.22
RAW264.7 [2]
  fold induction at 0.3 µM: 1.86

## Cl.Cn1ncc(Br)c1-c1ccc(C(=O)N[C@@H]2CNCC[C@H]2c2cccc(F)c2)nc1
RAW264.7 [1]
  fold change (FC): 0.78
RAW264.7 [2]
  fold induction at 0.3 µM: 1.14

## Cl.Cn1nccc1-c1ccc(C(=O)N[C@@H]2CNCC[C@H]2c2ccc(F)c(F)c2)c(F)c1
RAW264.7 [1]
  fold change (FC): 3.99
RAW264.7 [2]
  fold induction at 0.3 µM: 0.39
